Results taken from ChEMBL document CHEMBL1131450, “Synthesis and antitumor evaluation of 2,5-disubstituted-indazolo[4, 3-gh]isoquinolin-6(2H)-ones (9-aza-anthrapyrazoles)” (J Med Chem, 1998).
Values after ≈ are worked out from the molar mass of the structure shown.

Experiments:
LoVo [1] = assay: Resistance index measured as the ratio of IC50 of LoVo/Dx cell line to that of LoVo cell line.; assay type: functional, Homo sapiens
MX1 [2] = assay: In vivo antitumor activity was measured on MX-1 human mammary carcinoma cells. TWI%=tumor weight inhibition. Optimal dose 4.5 mg/kg/day.; assay type: functional
LoVo/Dx (Homo sapiens) = assay: cells
P388 [3] = assay: In vivo antitumor activity was measured on systemic P388 murine leukemia cells. Optimal dose 2 mg/kg/day.; assay type: functional, Mus musculus
Outline: (§1)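 CD2F1 male mice given 10⁶ P388 leukemia cells iv (day 0); drug given iv on days 1, 4 and 7. Survival expressed as T/C% = median survival time of treated / median survival of controls × 100, reported at optimal dose (mg/kg/day) or maximum tested dose.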

LoVo [4] = assay: In vitro cytotoxicity on human colon adenocarcinoma (LoVo ) tumor cell line.; assay type: functional, cell-based
P388 [5] = assay: In vivo antitumor activity was measured on systemic P388 murine leukemia cells. Optimal dose 40 mg/kg/day.; assay type: functional, Mus musculus; conditions: in the assay text read “6 mg/kg/day” for “40 mg/kg/day”; outline: as §1
MX1 [6] = assay: In vivo antitumor activity was measured on MX-1 human mammary carcinoma cells. TWI%=tumor weight inhibition. Optimal dose 120 mg/kg/day.; assay type: functional
P388 [7] = assay: In vivo antitumor activity was measured on systemic P388 murine leukemia cells. Optimal dose 90 mg/kg/day.; assay type: functional, Mus musculus; outline: as §1
MX1 [8] = assay: Antitumor activity was measured on MX-1 human mammary carcinoma cells. TWI%=tumor weight inhibition. Optimal dose at 13.5 mg/kg/day; assay type: functional
P388 [9] = assay: In vivo antitumor activity was measured on systemic P388 murine leukemia cells. Optimal dose at 13.5 mg/kg/day; assay type: functional, Mus musculus; outline: as §1
MX1 [10] = assay: In vivo antitumor activity was measured on MX-1 human mammary carcinoma cells. TWI%=tumor weight inhibition. Optimal dose 11 mg/kg/day.; assay type: functional
P388 [11] = assay: In vivo antitumor activity was measured on systemic P388 murine leukemia cells. Optimal dose 9 mg/kg/day.; assay type: functional, Mus musculus; outline: as §1

Row | IC50 (LoVo/Dx (Homo sapiens)) | Structure (SMILES) | RI (LoVo [1]) | TWI (MX1 [2]) | T/C (P388 [3]) | IC50 (LoVo [4]) | T/C (P388 [5]) | TWI (MX1 [6]) | T/C (P388 [7]) | TWI (MX1 [8]) | T/C (P388 [9]) | TWI (MX1 [10]) | T/C (P388 [11])
1 | 4.3 mg/L (≈ 12.3 µM) | CN(C)CCn1nc2c3c(c(NCCN)ccc31)C(=O)c1ccncc1-2 | 27 | 87% | 213% | 0.16 mg/L (≈ 0.457 µM) |  |  |  |  |  |  | 
2 | 31.6 mg/L (≈ 83.1 µM) | CNCCn1nc2c3c(c(NCCNCCO)ccc31)C(=O)c1ccncc1-2 | 109 |  |  | 0.29 mg/L (≈ 0.762 µM) | 181% |  |  |  |  |  | 
3 | > 100 mg/L | O=C1c2ccncc2-c2nn(CCNCCO)c3ccc(NCCO)c1c23 | >1.9 |  |  | 53.1 mg/L (≈ 145 µM) |  | 49% | 113% |  |  |  | 
4 | 15.9 mg/L (≈ 45.4 µM) | CN(C)CCNc1ccc2c3c(nn2CCN)-c2cnccc2C(=O)c13 | 53 |  |  | 0.3 mg/L (≈ 0.856 µM) |  |  |  |  |  | 80% | 231%

Row | Structure (SMILES) | IC50 (LoVo/Dx (Homo sapiens)) | RI (LoVo [1]) | TWI (MX1 [2]) | T/C (P388 [3]) | IC50 (LoVo [4]) | T/C (P388 [5]) | TWI (MX1 [6]) | T/C (P388 [7]) | TWI (MX1 [8]) | T/C (P388 [9]) | TWI (MX1 [10]) | T/C (P388 [11])
5 | Cl.Cl.O=C1c2c(O)cccc2-c2nn(CCNCCO)c3ccc(NCCNCCO)c1c23 | 44.5 mg/L | 840 |  |  | 0.053 mg/L |  |  |  | 95% | 147% |  | 
